From ChEMBL document CHEMBL5096224, “First-in-Class Dual Mechanism Ferroptosis-HDAC Inhibitor Hybrids” (J Med Chem, 2022)
pIC50: −log10 of the molar value. The source made the active and inactive calls. No cut-off for these calls is given here.

Key:
NCI-H522 [1] = assay: Cytotoxicity against human NCI-H522 cells assessed as reduction in cell viability incubated for 30 mins by methylene blue staining based analysis; conditions: NCI-H522, 0.5 h
HCT-116 = assay: Cytotoxicity against human HCT-116 cells assessed as reduction in cell viability incubated for 30 mins by methylene blue staining based analysis; conditions: HCT-116, 0.5 h
Histone deacetylase 1 = Histone deacetylase 1 (Homo sapiens, UniProt Q13547); assay: Inhibition of full length his6/FLAG-tagged human recombinant HDAC1(1 to 482 residues) expressed in Sf9 insect cells
[2] = target: T1, Protein deacetylase HDAC6 (Homo sapiens, UniProt Q9UBN7); assay: Inhibition of full length C-terminal FLAG-tagged human recombinant HDAC6 expressed inSf9 insect cells; design: species or system Sf9
T1 sequence (Q9UBN7 whole entry): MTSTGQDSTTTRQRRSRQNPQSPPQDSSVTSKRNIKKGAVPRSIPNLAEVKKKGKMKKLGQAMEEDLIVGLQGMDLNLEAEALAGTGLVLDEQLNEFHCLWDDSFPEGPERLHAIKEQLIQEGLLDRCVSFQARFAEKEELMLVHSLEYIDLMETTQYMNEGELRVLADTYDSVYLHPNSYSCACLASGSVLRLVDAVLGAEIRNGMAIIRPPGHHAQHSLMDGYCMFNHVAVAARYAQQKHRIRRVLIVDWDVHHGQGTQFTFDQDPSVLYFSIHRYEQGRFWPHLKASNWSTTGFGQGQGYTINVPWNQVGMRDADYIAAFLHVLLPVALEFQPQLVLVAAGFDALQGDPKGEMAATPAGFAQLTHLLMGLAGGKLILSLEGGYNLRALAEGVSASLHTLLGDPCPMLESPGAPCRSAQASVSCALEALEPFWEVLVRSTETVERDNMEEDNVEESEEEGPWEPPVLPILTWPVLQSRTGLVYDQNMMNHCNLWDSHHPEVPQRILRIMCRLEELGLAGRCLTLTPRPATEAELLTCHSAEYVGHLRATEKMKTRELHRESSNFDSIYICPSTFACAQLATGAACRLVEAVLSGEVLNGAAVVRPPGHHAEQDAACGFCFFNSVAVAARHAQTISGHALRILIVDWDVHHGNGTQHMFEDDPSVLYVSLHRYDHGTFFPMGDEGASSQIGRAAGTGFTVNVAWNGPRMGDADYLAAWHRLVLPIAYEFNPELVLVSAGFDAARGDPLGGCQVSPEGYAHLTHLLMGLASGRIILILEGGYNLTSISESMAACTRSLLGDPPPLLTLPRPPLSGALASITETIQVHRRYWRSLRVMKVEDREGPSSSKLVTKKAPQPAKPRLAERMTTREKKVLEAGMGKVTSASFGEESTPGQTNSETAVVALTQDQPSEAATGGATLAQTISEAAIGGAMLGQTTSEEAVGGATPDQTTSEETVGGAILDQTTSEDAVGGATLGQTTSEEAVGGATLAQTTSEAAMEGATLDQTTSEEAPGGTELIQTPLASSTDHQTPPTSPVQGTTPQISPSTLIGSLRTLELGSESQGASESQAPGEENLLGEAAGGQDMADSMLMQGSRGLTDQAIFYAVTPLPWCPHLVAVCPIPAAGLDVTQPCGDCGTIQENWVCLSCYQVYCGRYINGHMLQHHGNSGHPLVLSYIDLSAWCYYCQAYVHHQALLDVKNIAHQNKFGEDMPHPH

Histone deacetylase 3 = Histone deacetylase 3 (Homo sapiens, UniProt O15379); assay: Inhibition of full length C-terminal his6/FLAG-tagged human recombinant HDAC3 ([…]) expressed in Sf9 insect cells
Histone deacetylase 4 = Histone deacetylase 4 (Homo sapiens, UniProt P56524); assay: Inhibition of […] N-terminal GST/C-terminal his-tagged human recombinant HDAC4 (627 to 1084 residues) expressed in Sf9 insect cells
Histone deacetylase 8 = target: T2, Histone deacetylase 8 (Homo sapiens, UniProt Q9BY41); assay: Inhibition of full length C-terminal his-tagged human recombinant HDAC8 expressed in Sf9 insect cells
T2 sequence (Q9BY41 whole entry): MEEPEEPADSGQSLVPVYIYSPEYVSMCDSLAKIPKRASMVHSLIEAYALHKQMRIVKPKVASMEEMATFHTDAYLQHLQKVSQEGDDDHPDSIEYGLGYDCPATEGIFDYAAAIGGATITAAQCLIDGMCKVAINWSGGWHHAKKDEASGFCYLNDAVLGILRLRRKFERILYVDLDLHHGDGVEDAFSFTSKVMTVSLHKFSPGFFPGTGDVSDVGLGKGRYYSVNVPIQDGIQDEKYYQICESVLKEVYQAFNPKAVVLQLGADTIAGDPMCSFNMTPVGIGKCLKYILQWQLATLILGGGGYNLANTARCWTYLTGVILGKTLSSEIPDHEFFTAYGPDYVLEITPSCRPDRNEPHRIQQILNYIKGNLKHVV

NCI-H522 [3] = assay: Cytotoxicity against human NCI-H522 cells assessed as reduction in cell survival at 1 to 5 uM incubated for 3 days in presence of ferroptosis inhibitor, liproxstatin-1 by methylene blue staining based analysis; assay type: functional; conditions: dose 1-5 µM, time 3.0 day
[4] = Neurotoxicity in human SH-SY5Y cells assessed as decrease in cell viability at 1.665 to 6.665 uM incubated for 3 days; assay type: toxicity, cell-based; conditions: 72 h, dose 1.665-6.665 µM, time 3 day
In short: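 SH-SY5Y cells were grown on poly-D-lysine in DMEM/F12 with 10% FBS and seeded at 15,000/well 36 h before dosing, with DMSO as vehicle. Viability was read by MTT: 2 h at 37 °C, then solubilization for 1 h and absorbance at 570. Data are triplicates from three separate experiments.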

NCI-H522 [5] = assay: Cytotoxicity against human NCI-H522 cells assessed as reduction in cell survival at 1 to 5 uM incubated for 3 days in presence of 2-Bromo-N-(7-(hydroxyamino)-7-oxoheptyl)thiazole-4-carboxamide by methylene blue staining based analysis; assay type: functional; conditions: dose 1-5 µM, time 3.0 day
In short: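 Cells (5000/well, n = 3, DMEM with 10% serum, 37 °C, 5% CO2) were treated the day after plating and kept for three days. […] Survival was expressed relative to DMSO.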

NCI-H522 [6] = assay: Cytotoxicity against human NCI-H522 cells assessed as reduction in cell survival at […] incubated for 3 days by methylene blue staining based analysis; assay type: functional; conditions: dose 2.5 µM, time 3.0 day
Histone deacetylase 2 = Histone deacetylase 2 (Homo sapiens, UniProt Q92769)
NCI-H522 [7] = assay: Induction of cell cycle arrest in human NCI-H522 cells assessed as accumulation at S phase 5 uM incubated for 24 to 72 hrs by PI staining based flow cytometric analysis; assay type: functional; conditions: time lower […], time upper […]
NCI-H522 [8] = assay: Induction of cell cycle arrest in human NCI-H522 cells assessed as accumulation at G2/M phase 5 uM incubated for 24 to 72 hrs by PI staining based flow cytometric analysis; assay type: functional; conditions: time lower […], time upper […]
NCI-H522 [9] = assay: Induction of cell cycle arrest in human NCI-H522 cells assessed as accumulation at G1 phase 5 uM incubated for 24 to 72 hrs by PI staining based flow cytometric analysis; assay type: functional; conditions: time lower […], time upper […]
[10] = Cytotoxicity against human WI-38 cells assessed as reduction in cell survival incubated for 30 mins by methylene blue staining based analysis
NCI-H522 [11] = assay: Induction of ferroptosis in human NCI-H522 cells assessed as viability at 20 uM incubated after 8 to 12 hrs by microscopic analysis; assay type: functional, cell-based; conditions: time lower 8.0 hrs, time upper […]
In short: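 Time-lapse imaging used NCI-H522 cells adhered overnight and equilibrated to 10% CO2, held in sealed flasks on a 37 °C stage. Frames were taken every 12 min, 300 in total, with a ×40 objective. For Kaplan–Meier curves, at least 100 cells were scored, with death counted per 1 h or 0.2 h interval.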

NCI-H522 [12] = assay: Induction of ferroptosis in human NCI-H522 cells assessed as induction of lipid peroxidase accumulation at 10 uM incubated for 4 days in presence of Lipoxstatin-1 by C11-BODIPY-581/591 staining based flow cytometry analysis; assay type: functional, cell-based

Histone deacetylase 3, sequence (O15379 whole entry, the tested form may be a part): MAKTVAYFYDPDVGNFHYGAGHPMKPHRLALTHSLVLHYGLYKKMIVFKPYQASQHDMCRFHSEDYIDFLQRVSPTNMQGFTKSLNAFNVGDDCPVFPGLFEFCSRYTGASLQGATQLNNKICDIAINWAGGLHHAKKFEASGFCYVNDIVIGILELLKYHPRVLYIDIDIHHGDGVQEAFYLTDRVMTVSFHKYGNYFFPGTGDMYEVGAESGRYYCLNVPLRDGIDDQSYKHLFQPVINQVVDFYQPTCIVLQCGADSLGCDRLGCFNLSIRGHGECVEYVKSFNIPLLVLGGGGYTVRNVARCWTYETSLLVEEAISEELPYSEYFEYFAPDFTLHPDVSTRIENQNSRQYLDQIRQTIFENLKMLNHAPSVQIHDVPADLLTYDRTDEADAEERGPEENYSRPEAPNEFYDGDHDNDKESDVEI
Histone deacetylase 4, sequence (P56524 whole entry, the tested form may be a part): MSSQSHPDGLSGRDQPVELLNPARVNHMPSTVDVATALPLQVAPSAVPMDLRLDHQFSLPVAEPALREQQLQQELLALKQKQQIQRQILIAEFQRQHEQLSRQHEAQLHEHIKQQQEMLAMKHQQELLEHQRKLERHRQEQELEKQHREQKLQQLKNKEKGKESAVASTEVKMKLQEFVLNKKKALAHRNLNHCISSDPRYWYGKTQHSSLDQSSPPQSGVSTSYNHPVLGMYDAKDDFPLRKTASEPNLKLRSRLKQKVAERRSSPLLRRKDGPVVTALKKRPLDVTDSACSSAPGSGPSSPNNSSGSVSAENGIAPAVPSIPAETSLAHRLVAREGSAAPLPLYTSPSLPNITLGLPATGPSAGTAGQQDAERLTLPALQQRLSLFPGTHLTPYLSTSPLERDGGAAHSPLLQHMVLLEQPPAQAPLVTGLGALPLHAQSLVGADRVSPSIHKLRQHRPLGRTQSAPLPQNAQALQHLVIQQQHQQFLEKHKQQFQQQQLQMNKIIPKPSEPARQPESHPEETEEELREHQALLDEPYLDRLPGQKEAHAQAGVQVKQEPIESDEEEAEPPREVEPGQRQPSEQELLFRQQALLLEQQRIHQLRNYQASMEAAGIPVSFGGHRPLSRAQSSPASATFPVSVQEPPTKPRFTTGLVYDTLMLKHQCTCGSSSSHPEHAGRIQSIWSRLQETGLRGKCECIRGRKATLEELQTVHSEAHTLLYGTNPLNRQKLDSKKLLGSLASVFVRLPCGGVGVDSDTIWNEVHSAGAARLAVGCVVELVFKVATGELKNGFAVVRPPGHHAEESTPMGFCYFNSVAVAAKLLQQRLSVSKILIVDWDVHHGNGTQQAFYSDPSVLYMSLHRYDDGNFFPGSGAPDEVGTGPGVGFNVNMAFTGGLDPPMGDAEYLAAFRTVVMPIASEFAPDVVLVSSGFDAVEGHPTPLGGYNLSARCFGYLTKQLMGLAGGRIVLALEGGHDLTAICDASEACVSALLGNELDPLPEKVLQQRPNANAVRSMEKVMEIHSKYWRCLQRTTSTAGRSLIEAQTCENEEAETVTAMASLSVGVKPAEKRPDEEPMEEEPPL
Histone deacetylase 1, sequence (Q13547 whole entry, the tested form may be a part): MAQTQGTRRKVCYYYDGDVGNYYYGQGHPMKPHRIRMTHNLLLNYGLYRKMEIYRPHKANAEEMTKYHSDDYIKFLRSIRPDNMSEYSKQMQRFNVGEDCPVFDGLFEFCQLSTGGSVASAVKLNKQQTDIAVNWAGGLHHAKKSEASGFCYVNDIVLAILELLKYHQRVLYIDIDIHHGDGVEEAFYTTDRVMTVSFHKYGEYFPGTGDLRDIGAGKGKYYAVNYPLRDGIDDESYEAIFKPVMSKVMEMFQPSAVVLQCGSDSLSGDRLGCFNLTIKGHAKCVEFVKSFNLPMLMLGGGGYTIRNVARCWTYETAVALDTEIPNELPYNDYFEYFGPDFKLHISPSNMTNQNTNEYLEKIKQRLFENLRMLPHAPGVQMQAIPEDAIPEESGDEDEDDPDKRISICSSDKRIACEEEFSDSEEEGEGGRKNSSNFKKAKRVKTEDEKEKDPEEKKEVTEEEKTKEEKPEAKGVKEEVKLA
Histone deacetylase 2, sequence (Q92769 whole entry): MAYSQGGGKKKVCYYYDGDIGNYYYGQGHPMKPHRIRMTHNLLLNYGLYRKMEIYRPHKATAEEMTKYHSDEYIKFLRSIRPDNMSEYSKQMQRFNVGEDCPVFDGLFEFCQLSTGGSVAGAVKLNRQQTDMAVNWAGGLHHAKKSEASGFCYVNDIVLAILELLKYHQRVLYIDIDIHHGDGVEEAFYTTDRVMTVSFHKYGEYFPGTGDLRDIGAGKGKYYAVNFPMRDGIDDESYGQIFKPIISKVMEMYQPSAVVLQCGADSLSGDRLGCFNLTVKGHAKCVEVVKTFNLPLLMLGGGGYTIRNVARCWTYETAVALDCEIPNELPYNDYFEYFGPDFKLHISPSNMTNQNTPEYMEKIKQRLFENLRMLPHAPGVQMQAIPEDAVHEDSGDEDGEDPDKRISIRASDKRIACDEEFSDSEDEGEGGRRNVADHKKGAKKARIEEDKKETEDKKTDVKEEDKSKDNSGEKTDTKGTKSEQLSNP

Structure (SMILES) | pIC50 (Histone deacetylase 1) | pIC50 [2] | pIC50 (Histone deacetylase 3) | pIC50 (Histone deacetylase 4) | pIC50 (Histone deacetylase 8) | Activity (NCI-H522 [3]) | further results
C#Cc1nc(/C=C/CCCCCC(=O)NO)cs1 | 7.14 | 8.00 | 7.04 | 5.07 | 6.57 |  | pIC50 (NCI-H522 [1]): 5.80; pIC50 (HCT-116): 5.30
C#Cc1nc(C(=O)NCCCCCCC(=O)OC)cs1 |  |  |  |  |  | Active | Activity [4]: Toxic; Activity (NCI-H522 [5]): Active
C#Cc1nc(/C=C/C=C/C(=O)NO)cs1 | 6.00 | 6.80 | 5.51 | 5.68 | 6.17 |  | Activity (NCI-H522 [6]): Active; pIC50 (Histone deacetylase 2): 5.92
O=C(CCCCCCC(=O)Nc1ccccc1)NO [VORINOSTAT] |  |  |  |  |  |  | Activity (NCI-H522 [7]): Active; Activity (NCI-H522 [8]): Active; Activity (NCI-H522 [9]): Active
C#Cc1nc(C2=C(C)[C@@H](O)CC2)cs1 |  |  |  |  |  |  | IC50 at 30 min [10]: 15100 nM; Activity (NCI-H522 [11]): Active; Activity (NCI-H522 [12]): Active
O=C(CCCCC/C=C\c1csc(Br)n1)NO |  |  |  |  |  | Active | 
